Source: the RNAGym collection of RNA variant scans (doi:10.1126/science.aae0568)
Variants at the floor of the assay were thinned out.

B1: tRNA (parent)
chain: GUUCCGUUGGCGUAAUGGUAACGCGUCUCCCUCCUAAGGAGAAGACUGCGGGUUCGAGUCCCGUACGGAACG

Variants of: B1
Assay: yeast fitness relative to wild type (ratio to wild type); higher = fitter; tRNA-Arg(CCU), competitive growth, 37 C, YPD
Outline: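 For this measurement, the tRNA-Arg(CCU) gene was varied by chemical synthesis at a 3% per-site mutation rate across 69 sites, and each variant was placed at the native genomic locus in Saccharomyces cerevisiae. The pooled strains went through a 24-hour competition in YPD at 37°C in six parallel replicates, with amplicons from start and end populations read by 100-nucleotide paired-end sequencing. Darwinian fitness relative to wild type followed from the change in each genotype's frequency. Genotypes needed ≥ 100 starting reads, and estimates < 0.5 were set to 0.5.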
Variant GUUCCGCUGGCGUAAUGGUAACGCAUCACCCUCCUAAGGAGAAGACUCCGGGUUCGAGUCCCGUACGGACCG [U7C G25A U28A G48C A70C] has a yeast fitness of no more than 0.5.
GUUCCGCUGGCGUAAUGGUAACGCCUCUCCCUCCUAAGGAGGAGACUGCGGGUUCGAGUCCCGUACGGAACG [U7C G25C A42G] gave a yeast fitness of 0.567.
Work on GUUCCGCUGGCGUAAUGGUAACGCCUCUCGCUUCUAAGGAGAAGGCGGCCGGUUCGAGUCCCAUACGGAACG [U7C G25C C30G C33U A45G U47G G50C G63A] yielded a yeast fitness of no more than 0.5.
GUUCCGCUGGCGUAAUGGUAACGCGUCUCCCUCCUAAAGAGAAGACUGCGGGUUCGACUCCCGUACGGAACG [U7C G38A G58C] showed a yeast fitness of 0.648.
Work on GUUCCGCUGGCGUAAUGGUAACGCGUCUCCCUCCUAACGAGAAGACUGAGGGUUCGAGUCCCGUACGGAACG [U7C G38C C49A] yielded a yeast fitness of 0.618.
With GUUCCGCUGGCGUAAUGGUAACGCGUCUCCCUCCUAACGAGAAGACUGAGGGUUCAAGUCGCGUACGGAACG [U7C G38C C49A G56A C61G] the yeast fitness was no more than 0.5.
With GUUCCGCUGGCGUAAUGGUAACGCGUCUCCCUCCUAAGAAGAAGACUGCGGGUUCGAGUCCCGUACGGAACG [U7C G39A] the yeast fitness was 0.913.
GUUCCGCUGGCGUAAUGGUAACGCGUCUCCCUCCUAAGGAACAGACUGCCGGUUCGAGUCCCGUCCGGAACG [U7C G41A A42C G50C A65C] showed a yeast fitness of no more than 0.5.
With GUUCCGCUGGCGUAAUGGUAACGCGUCUCCCUCCUAAGGAACAGACUGCCGGUUCGAGUCCCGUUCGGAACG [U7C G41A A42C G50C A65U] the yeast fitness was no more than 0.5.
With GUUCCGCUGGCGUAAUGGUAACGCGUCUCCCUCCUAAGGAACAGACUGCCGGUUCGAGUCCCGUACGGUACG [U7C G41A A42C G50C A69U] the yeast fitness was 0.556.
Work on GUUCCGCUGGCGUAAUGGUAACGCGUCUCCCUCCUAAGGAACAGACUGCCGGUUCGAGUCCCGUACGGACCG [U7C G41A A42C G50C A70C] yielded a yeast fitness of no more than 0.5.
In the case of GUUCCGCUGGCGUAAUGGUAACGCGUCUCCCUCCUAAGGAACAGACUGCCGGUUCGAGUCCUGUACGGAACG [U7C G41A A42C G50C C62U], the yeast fitness is reported as no more than 0.5.
With GUUCCGCUGGCGUAAUGGUAACGCGUCUCCCUCCUAAGGAACAGACUGCCGAUUCGAGUCCCGUACGGAGCG [U7C G41A A42C G50C G52A A70G] the yeast fitness was no more than 0.5.
Work on GUUCCGCUGGCGUAAUGGUAACGCGUCUCCCUCCUAAGGAACAGACUGCCGGUUCGAGUCCCAUACGGAGCG [U7C G41A A42C G50C G63A A70G] yielded a yeast fitness of 0.555.
Variant GUUCCGCUGGCGUAAUGGUAACGCGUCUCCCUCCUAAGGAACAGACUGCCGGUUCGAGUCCCGUACUGAACG [U7C G41A A42C G50C G67U] has a yeast fitness of no more than 0.5.
Variant GUUCCGCUGGCGUAAUGGUAACGCGUCUCCCUCCUAAGGAGAAGACUACGGGUUCGAGUCCCGUACGGCACG [U7C G48A A69C] has a yeast fitness of 0.695.
Variant GUUCCGCUGGCGUAAUGGUAACGCGUCUCCCUCCUAAGGAGAAGACUACGGGUAGGAGUCCCGUUCGGAACG [U7C G48A U54A C55G A65U] has a yeast fitness of no more than 0.5.
With GUUCCGCUGGCGUAAUGGUAACGCGUCUCCCUCCUAAGGAGAAGACUCCGGGUUCGAGUCGCGUUCGGAACG [U7C G48C C61G A65U] the yeast fitness was no more than 0.5.
For GUUCCGCUGGCGUAAUGGUAACGCGUCUCCCUCCUAAGGAGAAGACUCCGGGUUCGAGUCCUGUACGGAACG [U7C G48C C62U], the yeast fitness was 0.548.
GUUCCGCUGGCGUAAUGGUAACGCGUCUCCCUCCUAAGGAGAAGACUCCGGGUUCGAGUCCCGUACCGAACG [U7C G48C G67C] showed a yeast fitness of no more than 0.5.
GUUCCGCUGGCGUAAUGGUAACGCGUCUCCCUCCUAAGGAGAAGACUGCGAGUUCGAGUCCGGUGCGGAACG [U7C G51A C62G A65G] showed a yeast fitness of no more than 0.5.
Variant GUUCCGCUGGCGUAAUGGUAACGCGUCUCCCUCCUAAGGAGAAGACUGCGCGUUCGUGUCCCGUACGGAACG [U7C G51C A57U] has a yeast fitness of no more than 0.5.
GUUCCGCUGGCGUAAUGGUAACGCGUCUCCCUCCUAAGGAGAAGACUGCGGGUUCAAGUCCCGUACGGAACG [U7C G56A] showed a yeast fitness of 0.977.
Work on GUUCCGCUGGCGUAAUGGUAACGCGUCUCCCUCCUAAGGAGAAGACUGCGGGUUCCAGUCCCGUACGGAACG [U7C G56C] yielded a yeast fitness of 0.692.
GUUCCGCUGGCGUAAUGGUAACGCGUCUCCCUCCUAAGGAGAAGACUGCGGGUUCGACUCCCGUAAGGAACG [U7C G58C C66A] showed a yeast fitness of 0.584.
GUUCCGCUGGCGUAAUGGUAACGCGUCUCCCUCCUAAGGAGAAGACUGCGGGUUCGAGUCCCGUACAGAACG [U7C G67A] gave a yeast fitness of 0.863.
GUUCCGCUGGCGUAAUGGUAACGCGUCUCCCUCCUAAGGAGAAGACUGCGGGUUCGAGUCCCGUACUGAACG [U7C G67U] showed a yeast fitness of 0.847.
GUUCCGCUGGCGUAAUGGUAACGCGUCUCCCUCCUAAGGAGAAGACUGCGGGUUCGAGUCCCGUACGCAACG [U7C G68C] showed a yeast fitness of 0.876.
GUUCCGCUGGCGUAAUGGUAACGCGUCUCCCUCCUAAGGAGAAGACUGCGGGUUCGAGUCCCGUACGCUACG [U7C G68C A69U] showed a yeast fitness of 0.612.
With GUUCCGCUGGCGAAAUGGUAACGUGUCUCCCUCCUAAGGAGAAGACUGCGAGUUCGAGACCCGUCCGGAACG [U7C U13A C24U G51A U59A A65C] the yeast fitness was 0.642.
GUUCCGCUGGCGUAAAGGUAACGCGUCUCCCUCCUAAGGACAAGACUGCGGGUUCGAGUCCCGUACGGAACG [U7C U16A G41C] gave a yeast fitness of 0.613.
With GUUCCGCUGGCGUAAAGGUAACGCGUCACCCUCCUAAGGAGAAGACUGCGGGUUCGAGUCCCGUACGGAACG [U7C U16A U28A] the yeast fitness was no more than 0.5.
Work on GUUCCGCUGGCGUAACGGUAACGCGUCUCCCUCCUAAGGAGAAGACUGCGGGUUCGAGUCCCGUACGGAACG [U7C U16C] yielded a yeast fitness of 0.831.
GUUCCGCUGGCGUAACGGUAUAGCGUCUCCCUCCUAAGGAGAAGACUGUCGGUUCGAGUCCCGUACGGUACG [U7C U16C A21U C22A C49U G50C A69U] showed a yeast fitness of no more than 0.5.
GUUCCGCUGGCGUAAGGGUAACGCGUCACCCUCCUAAGGAGAAGACUGGGGGUUCGCGUCCCGUACUGAACG [U7C U16G U28A C49G A57C G67U] gave a yeast fitness of no more than 0.5.
Variant GUUCCGCUGGCGUAAUGGAAACGCGUCUCCCUCCUAAGGAGAAGACUGCGGGUUCGAGUCCAGUACCGAACG [U7C U19A C62A G67C] has a yeast fitness of no more than 0.5.
In the case of GUUCCGCUGGCGUAAUGGCAACGCGCCUCCCUCUUAAGGAGAAGACUGCGGAUUCGAGACCCCUACGGAACG [U7C U19C U26C C34U G52A U59A G63C], the yeast fitness is reported as no more than 0.5.
GUUCCGCUGGCGUAAUGGGAACGCGUCUCCCUCCUAAGGAGAAGACUGCGGGUUCGAGUCGUGUACGGAACG [U7C U19G C61G C62U] gave a yeast fitness of 0.514.
